Measured values gathered from unrelated publications.
Each line is one published result; the experiments were not run side by side.
Target: RAF proto-oncogene serine/threonine-protein kinase (RAF1, Homo sapiens, UniProt P04049)

SMILES | observed | mode | technique | concentration | endpoint | result
Cc1ccc(NC(=O)c2ccnc(C(F)(F)F)c2)cc1-c1cc(OCCO)nc(N2CCOCC2)c1 | binding | – | competition with immobilised ligand | 1 µM | remaining binding | 1.2%
C=CC(=O)N1CCC([C@@H]2CCNc3c(C(N)=O)c(-c4ccc(Oc5ccccc5)cc4)nn32)CC1 | enzyme activity | inhibitor | – | 1 µM | inhibition | 0%
C#Cc1cc(-c2cc(Nc3nc(N[C@@H](C)c4ccc(F)cn4)ncc3Cl)n[nH]2)ccc1C=O | enzyme activity | inhibitor | – | 0.2 µM | inhibition | 13.8%
C#Cc1cnc(Nc2ccnc(CO)c2)nc1Nc1ccccc1S(C)(=O)=NC#N (stereo not shown) | cell-free assay | – | – | 1 µM | remaining signal | 85%
Cc1cc(O)c(-c2ccc([C@@H](C)CN(C)C)cc2)c2c1[nH]c(=O)c1sccc12 | enzyme activity | inhibitor | – | 0.1 µM | inhibition | 7.07%
CCCCC(=O)Nc1ccc(-c2ccc3ncn(CCC)c(=O)c3c2)cn1 | binding | – | competition with immobilised ligand | 0.5 µM | remaining binding | 80%
N#Cc1ccc(NC(=O)Nc2ccccc2)cc1 | cell-free assay | – | competition with immobilised ligand | 25 µM | remaining binding | 98%
CO[C@@H]1[C@H](N(C)C(=O)c2ccccc2)C[C@H]2O[C@]1(C)n1c3ccccc3c3c4c(c5c6ccccc6n2c5c31)C(=O)NC4 | enzyme activity | inhibitor | – | 1 µM | inhibition | 0%
COc1ccc2oc(-c3ccc4nc(N)oc4c3)c/c(=N\c3ccccc3NC(=O)CCN)c2c1 | binding | – | – | 1 µM | remaining binding | 104%
COc1ccc2[nH]c3c4[nH]c5ccc(OC)cc5c4c4c(c3c2c1)C(=O)NC4=O | binding | – | competition with immobilised ligand | 1 µM | remaining binding | 100%
